# Bioassay records: PubChem, The Scripps Research Institute Molecular Screening Center
# Shown are actives, neighbours in structure and some others; about 2.5% of the full set was active somewhere.
# HTRA1 inh – HTRA1 (human) protease inhibition. Q92743. AID 504803. actives 0.5% (n = 340,000). inhibition, % at 5.96 µM. recombinant HTRA1, FP-rhodamine activity-based probe, fluorescence polarization; in the data active = inhibition above about 36%;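 also: 0% = enzyme with DMSO and 100% = wells lacking enzyme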
# PRMT1 FP inh – inhibitors of human PRMT1; actives 1.3% (n = 370,000); inhibition, % at 2.79 µM; recombinant PRMT1, activity-based probe fluorescence polarization;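 active = inhibition above about 21% made by adding two undisclosed values, limit read from the data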
# Target sequence (Q99873 whole entry, looked up): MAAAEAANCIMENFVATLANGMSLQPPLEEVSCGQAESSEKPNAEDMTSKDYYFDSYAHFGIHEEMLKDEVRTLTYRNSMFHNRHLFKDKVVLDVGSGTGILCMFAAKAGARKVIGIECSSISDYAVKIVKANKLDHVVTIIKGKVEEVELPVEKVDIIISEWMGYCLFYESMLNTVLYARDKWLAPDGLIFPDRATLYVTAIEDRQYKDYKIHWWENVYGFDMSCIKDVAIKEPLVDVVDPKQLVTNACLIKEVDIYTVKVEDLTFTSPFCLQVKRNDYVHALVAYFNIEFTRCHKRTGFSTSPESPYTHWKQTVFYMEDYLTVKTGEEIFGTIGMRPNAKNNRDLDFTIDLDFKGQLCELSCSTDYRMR
# SIAE inh – human SIAE inhibition, primary screen. Q9HAT2. SIAE FP-Rh probe binding, fluorescence polarization. inhibition, % at 9.66 µM. actives 0.69% (n = 370,000);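 active = inhibition above a cutoff: mean of compounds within the control limits plus 3 SD of those, cut at about 17% in these data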;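 also: 0% = plate median of compound wells and 100% = probe without SIAE protein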
# ABHD4 inh – inhibitors of mouse ABHD4; Q8VD66; purified mABHD4, FP-Rh probe fluorescence polarization; inhibition, % at 8.92 µM; actives 0.54% (n = 370,000); AID 720543;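 active = inhibition exceeding the mean over every tested compound plus 3 SD, cut at about 30% in these data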;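 also: 0% = plate median of compound wells and 100% = S159A mutant with DMSO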
#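 Material: mouse ABHD4 enzyme, wild type; Benchmarks: S159A mutant high control, sample median low control; Buffer or medium: HEPES pH 7.0, NaCl, Pluronic buffer; Signal: fluorescence polarization; Read-out: percent inhibition of probe binding, normalized to plate controls; Timing: pre-incubation 45 min, probe exposure 60 min, at 25 °C; Dosing: 8.92 µM, single dose.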
# TCR-CD3 inh – human TCR-CD3 binding inhibition; AID 651800; TAMRA-labeled TCR probe fluorescence, biochemical; inhibition, % at 9.4 µM; actives 0.37% (n = 360,000); in the data active = inhibition above about 19%;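 also: recombinant mutant TCR 2C K166C tagged with TAMRA read by polarization; 0% = receptor in buffer alone and 100% = receptor with positive control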
# HTRA1 conf – HTRA1 (human) inhibition, confirmation | shares compounds with HTRA1 inh | inhibition, % at 5.96 µM | recombinant HTRA1, FP-rhodamine activity-based probe, fluorescence polarization | actives 66% (n = 1,600);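 active = mean inhibition over three repeats above a set limit taken from the earlier primary screen, cut at about 37% in these data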;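 also: 0% = HTRA1 with DMSO and 100% = wells lacking HTRA1; inhibitors block probe binding so polarization drops and inhibition rises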
# * marks the source's active call; other numbers are inactive results; · = no result shown.
SMILES,HTRA1 inh,PRMT1 FP inh,SIAE inh,ABHD4 inh,TCR-CD3 inh,HTRA1 conf
CCN(CC)C(=O)CC[C@H]1CC[C@]2(CCCN(C(=O)c3ccno3)C2)O1,·,1.9,1.3,2.9,·,·
CCCCCCCCCCCCCCCCn1cc[n+](CC(C)=O)c1,72.0*,·,·,·,·,85.6*
Cc1ccc(Nc2c([N+](=O)[O-])ccc3c2=NC2(CCCCC2)N=3)cc1,37.1*,4.9,16.6,14.9,-11.3,74.6*
O=CN1N=C(c2ccccc2)CC1c1ccc(Cl)cc1 (stereo unspecified),1.1,-1.7,-0.7,-2.8,1.4,·
CCC(NC(=O)c1ccc2c(ccn2Cc2cccc(-c3ccc(C(=O)O)cc3)c2)c1)c1ccccc1 (stereo unspecified),·,11.0,-14.1,-156.7,·,·
COC(=O)[C@]12C[C@H](CC(=O)NCCCCc3ccccc3)C(=O)N(Cc3ccco3)C1=C[C@H](COCc1ccccc1)O[C@@H]2C,·,2.5,0.9,-4.4,·,·
O=C(NNc1nc2ccc(Cl)cc2s1)c1cc(-c2cccs2)nc2ccccc12,42.3*,-3.7,-2.1,-5.6,-4.3,55.6*
Cc1ccccc1C1C(C#N)=C2N=C(N)c3c(sc4c3CCCCC4)N2C2=C1C(=O)CCC2 (stereo unspecified),49.9*,·,·,·,·,27.1
Cc1cccc(N2CCN(c3ccc(NC(=O)/C=C(/C(=O)O)c4ccccc4)cc3)CC2)c1,49.4*,0.9,7.8,23.8,4.6,41.1*
CN(C)CCCNc1cc(C(C)(C)C)nc2c(-c3ccccc3)cnn12,36.5*,0.6,2.3,14.8,1.5,32.2
CCN1c2ccccc2N(C)C1(C)c1ccccc1 (stereo unspecified),41.5*,·,·,·,·,8.3
Cc1nnc(SCC(=O)N(C)c2c(N)n(Cc3ccccc3)c(=O)[nH]c2=O)n1Cc1ccccc1,-4.3,1.8,-5.7,1.4,8.6,·
Oc1c(I)cc(Cl)c2cccnc12,53.8*,-1.8,17.0,27.1,9.1,87.0*
CCCCCCCCN1CCS(=O)(=O)N(Cc2ccc(Cl)cc2)C(C(=O)OC)C1 (stereo unspecified),·,-0.6,-1.7,-5.0,·,·
CCC1=NN(C(=O)c2cccc(Br)c2)C(O)(c2ccc(Br)cc2)C1 (stereo unspecified),74.7*,1.0,1.1,-5.8,1.5,68.4*
CC[n+]1ccc(C)c2cc(P(=O)(c3ccccc3)c3ccccc3)ccc21,44.1*,7.3,2.5,1.1,0.8,33.0
CCOc1ccc2c(ccc(/C=C/c3cc(C)c4cccnc4c3O)[n+]2C)c1,63.5*,·,·,·,·,89.5*
COc1cc2c(c(OC)c1OC)C1(CCCCC1)CC2NS(=O)(=O)C(C)C (stereo unspecified),·,-0.2,5.0,-0.4,4.6,·
CCc1cc2c(=O)c(-c3nc4ccccc4n3C)c(COCC(=O)O)oc2cc1OC(=O)C(C)(C)C,48.0*,-0.6,-1.7,2.1,7.4,14.6
CC1(OC(=O)C2CCCC2)C(=O)C=C2C=C(c3ccsc3)N(Cc3ccccc3)C=C2C1=O (stereo unspecified),37.9*,6.7,4.8,23.6,-3.1,30.8
Cc1cc2c(c(=O)o1)[C@@]1(C(=O)N(C)c3cc(Br)ccc31)C1=C(CCCC1=O)O2,·,3.3,1.7,4.9,-4.0,·
Nc1ccccc1N=Nc1ccccc1N,41.9*,4.2,8.5,9.3,-5.4,38.6*
CCCC(=O)N1CCC[C@]2(CC[C@H](CCC(C)=O)O2)C1,·,4.3,2.3,-0.7,·,·
CN1CCc2cccc3c2[C@@H]1Cc1ccc(O)c(O)c1-3,49.1*,·,·,·,·,53.3*
COC(=O)[C@H](CC(C)C)N(Cc1cn(Cc2ccc(C)cc2)nn1)S(=O)(=O)c1ccccc1Br,·,1.9,-6.8,-1.2,·,·
SMILES,HTRA1 inh,PRMT1 FP inh,SIAE inh,ABHD4 inh,TCR-CD3 inh,HTRA1 conf
CCOc1cc(CNc2ccc(S(N)(=O)=O)cc2)cc(Cl)c1OC,4.6,-1.4,6.6,-1.7,-0.1,·
O=c1[nH]c2cc3c(cc2cc1CN(Cc1nnnn1CC1CCCO1)C1CCCC1)OCO3 (stereo unspecified),-7.0,0.5,-2.7,2.8,-6.0,·
CCCC(=O)NC(c1cccs1)c1cc([N+](=O)[O-])c2cccnc2c1O (stereo unspecified),36.3*,4.7,7.9,12.2,-0.2,51.0*
COC(CNC(=O)[C@H](Cc1ccccc1)NC(C)(C)C(=O)NC1CCCCC1)OC,·,-3.3,-1.1,2.4,·,·
CC(=O)c1cccc(NC(=O)C(C)OC(=O)CCN=C2NS(=O)(=O)c3ccccc32)c1 (stereo unspecified),89.9*,1.7,-1.9,5.8,-0.1,4.1
Cc1ccc(-c2cc(C(=O)N3CCN(c4ccc(F)cc4)CC3)c3ccccc3n2)o1,-33.0,7.2,-2.1,-7.6,1.1,·
COc1ccc(C2CC(=O)Oc3cc(O)ccc32)cc1 (stereo unspecified),5.2,1.3,1.7,-3.9,4.8,·
Cc1c2cc[n+](CCN3CCCCC3)cc2c(C)c2c1[nH]c1ccc(O)cc12,41.4*,·,·,·,·,54.8*
Cc1ccc2cc(C3C(C#N)=C(N)Oc4c3ccc3cccnc43)c(=O)[nH]c2c1 (stereo unspecified),79.0*,·,·,·,·,57.9*
CC1=NN(c2ccccc2)C(=O)/C1=C/C=C/c1ccccc1,3.0,-2.4,9.0,17.0,0.7,·
CC(C)CN1CN2Cc3ccccc3C2CS1(=O)=O (stereo unspecified),·,5.3,-4.9,-11.9,·,·
CCC(=O)NC(c1ccc(C)cc1)c1ccc2cccnc2c1O (stereo unspecified),64.4*,0.8,15.5,16.4,-3.3,75.7*
COC(=O)[C@]12C[C@H](CC(=O)NCCC(C)C)C(=O)N(Cc3ccco3)C1=C[C@H](C(C)(C)C)O[C@@H]2C,·,0.2,-3.8,-2.5,·,·
COCC(=O)Nc1ccc(Nc2ccccc2)cc1,46.8*,0.2,7.5,0.2,0.9,40.3*
CCN(CC)CCCNC(=O)c1ccccc1C,6.8,-2.6,-4.8,1.8,6.2,·
Clc1ccc2nc(-c3ccccn3)c(Nc3ccc4c(c3)OCO4)n2c1,58.4*,-2.2,7.5,6.4,6.5,60.1*
CNC(=O)CCc1nc(-c2ccc(C(C)C)cc2)no1,·,-1.6,7.0,2.6,·,·
Cc1ccccc1Cn1cc(CN2[C@H](CC(C)C)COc3cc(Br)ccc3S2(=O)=O)nn1,·,0.7,1.0,-0.9,·,·
COc1ccc(/C=C/C(=O)c2ccc(OC)cc2OC)c(OC)c1,-25.6,2.6,-2.7,0.0,-1.8,·
O=C(C[n+]1ccc(CCSc2ccc(F)cc2)cc1)c1ccccc1,37.4*,·,·,·,·,59.9*
Cn1ccnc1C(O)c1ccccc1 (stereo unspecified),-4.4,2.5,-8.0,2.9,-2.8,·
Cc1cccc(OCC(=O)NC(=S)N2CCCc3ccccc32)c1,47.9*,2.8,6.3,21.2,12.3,6.6
CCOC(=O)[C@@H]1c2[nH]c3ccccc3c2C[C@@]2(C(=O)OC)C=CCN12,·,11.1,-0.7,-2.0,·,·
